Results taken from ChEMBL document CHEMBL3124905, “Isothiocoumarin-3-carboxylic acid derivatives: synthesis, anticancer and antitrypanosomal activity evaluation” (Eur J Med Chem, 2014).

How the values were obtained:
[1] = Growth inhibition of human SF539 cells at 10 uM after 48 hrs by SRB assay; values are per cent of control; details: SF-539, 48 h
[2] = Growth inhibition of human HOP92 cells after 48 hrs by SRB assay; assay type: functional; details: HOP-92, 48 h
Summary of the method: (§1)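 NCI five-dose assay against the ~60-cell-line panel (nine cancer types). Tenfold dilutions from 10−4 to 10−8 M were used with continuous 48-h exposure and SRB absorbance readout. Percent growth was computed from time-zero, control and treated absorbances. GI50 is the concentration giving 50% lower net protein increase than controls. Values not reached are reported as beyond the tested range.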

[3] = Growth inhibition of human SF539 cells after 48 hrs by SRB assay; assay type: functional; details: SF-539, 48 h
Summary of the method: as §1

[4] = Growth inhibition of human Hs 578T cells after 48 hrs by SRB assay; assay type: functional
Summary of the method: as §1

ACHN = test: Growth inhibition of human ACHN cells after 48 hrs by SRB assay; assay type: functional
Summary of the method: as §1

SNB-75 [5] = test: Growth inhibition of human SNB75 cells at 10 uM after 48 hrs by SRB assay; values are per cent of control; details: SNB-75, 48 h
TK-10 = test: Growth inhibition of human TK10 cells after 48 hrs by SRB assay; assay type: functional; details: TK-10, 48 h
Summary of the method: (§2)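 NCI ~60-cell-line five-dose screen. Cells were preincubated 24-48 h, then given compound at 10-fold dilutions from 10^-4 to 10^-8 M with 48 h continuous exposure. SRB protein stain was read by absorbance at time zero, in untreated control and with drug. GI50 was derived from [(Ti-Tz)/(C-Tz)]x100=50, TGI from Ti=Tz, and LC50 from [(Ti-Tz)/Tz]x100=-50.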

[6] = Growth inhibition of human OVCAR4 cells after 48 hrs by SRB assay; assay type: functional; details: OVCAR-4, 48 h
Summary of the method: as §1

OVCAR-3 [7] = test: Growth inhibition of human OVCAR3 cells at 10 uM after 48 hrs by SRB assay; values are per cent of control; details: OVCAR-3, 48 h
[8] = tested on: Trypanosoma brucei brucei; test: Antitrypanosomal activity against bloodstream form of Trypanosoma brucei brucei strain 90-13 assessed as inhibition of parasite growth at 10 ug/ml after 72 hrs by resazurin reduction test; assay type: functional; details: strain 90-13, 72 h
Summary of the method: (§3)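 Trypanosoma brucei brucei 90-13 bloodstream forms, grown in HMI9 with 10% FCS at 37 °C under 5% CO2. Log-phase parasites were seeded at 10^5 cells/mL with or without inhibitor, with stocks prepared in DMSO. After 72 h, resazurin was added and fluorescence was read at 530/590 nm after a further 4 h. Percent growth inhibition was calculated versus drug-free parasites, with DMSO as control.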

[9] = tested on: Trypanosoma brucei brucei; test: Antitrypanosomal activity against bloodstream form of Trypanosoma brucei brucei strain 90-13 assessed as inhibition of parasite growth at 1 ug/ml after 72 hrs by resazurin reduction test; assay type: functional; details: strain 90-13, 72 h
Summary of the method: as §3

[10] = Growth inhibition of human UO31 cells after 48 hrs by SRB assay; assay type: functional; details: UO-31, 48 h
Summary of the method: as §2

A549 = test: Growth inhibition of human A549/ATCC cells at 10 uM after 48 hrs by SRB assay; values are per cent of control; details: A549, 48 h
SR = test: Growth inhibition of human SR cells after 48 hrs by SRB assay; assay type: functional
Summary of the method: as §2

Malme-3M = test: Growth inhibition of human MALME-3M cells after 48 hrs by SRB assay; assay type: functional
Summary of the method: as §1

CAKI-1 [11] = test: Growth inhibition of human CAKI-1 cells at 10 uM after 48 hrs by SRB assay; values are per cent of control; details: CAKI-1, 48 h
NCI-H322M = test: Growth inhibition of human NCI-H322M cells after 48 hrs by SRB assay; assay type: functional
Summary of the method: as §1

OVCAR-3 [12] = test: Growth inhibition of human OVCAR3 cells after 48 hrs by SRB assay; assay type: functional; details: OVCAR-3, 48 h
Summary of the method: as §1

[13] = Growth inhibition of human UO31 cells at 10 uM after 48 hrs by SRB assay; values are per cent of control; details: UO-31, 48 h
[14] = Acute toxicity in ip dosed white mouse; assay type: organism-based; details: in vivo
Summary of the method: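 White male mice, 23-25 g, dosed intraperitoneally with compound dissolved in 0.9% NaCl saline plus 1-2 drops Polysorbate 80 (Tween-80). Solutions prepared immediately before use. Doses ranged 100-1000 mg/kg, testing 4 or 5 doses with 6 animals per dose. LD50 derived by the Litchfield-Wilcoxon method.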

CAKI-1 [15] = test: Growth inhibition of human CAKI-1 cells after 48 hrs by SRB assay; assay type: functional; details: CAKI-1, 48 h
Summary of the method: as §1

U-251 = test: Growth inhibition of human U251 cells after 48 hrs by SRB assay; assay type: functional; details: U-251, 48 h
Summary of the method: as §2

SNB-75 [16] = test: Growth inhibition of human SNB75 cells after 48 hrs by SRB assay; assay type: functional; details: SNB-75, 48 h
Summary of the method: as §1

## COc1ccc2cc(C(=O)Nc3nc(-c4ccccc4)cs3)sc(=O)c2c1OC
[1]
  growth percent at 10 µM: -48%
[2]
  GI50: 1290 nM
[2]; read-out: pTGI (converted)
  TGI: 3160 nM
[3]
  GI50: 1780 nM
[3]; read-out: pTGI (converted)
  TGI: 3630 nM
[4]
  GI50: 2630 nM
[4]; read-out: pTGI (converted)
  TGI: 4370 nM
ACHN
  GI50: 2040 nM
ACHN; read-out: pTGI (converted)
  TGI: > 100000 nM
SNB-75 [5]
  growth percent at 10 µM: -43.8%
TK-10
  GI50: 2090 nM
TK-10; read-out: pTGI (converted)
  TGI: 3800 nM
[6]
  GI50: 1860 nM
OVCAR-3 [7]
  growth percent at 10 µM: -67%
[8]
  inhibition at 10 µg/mL: 11.3%
[9]
  inhibition at 1 µg/mL: 28.6%
[10]
  GI50: 1950 nM
[10]; read-out: pTGI (converted)
  TGI: 3090 nM
A549
  growth percent at 10 µM: -50.8%
SR
  GI50: 2750 nM
SR; read-out: pTGI (converted)
  TGI: > 100000 nM
Malme-3M
  GI50: 1950 nM
Malme-3M; read-out: pTGI (converted)
  TGI: 8320 nM
CAKI-1 [11]
  growth percent at 10 µM: -70.8%
NCI-H322M; read-out: GI50
  GI50: 1280 nM
NCI-H322M; read-out: pGI50 (converted)
  GI50: 1290 nM
NCI-H322M; read-out: pTGI (converted)
  TGI: 5620 nM
OVCAR-3 [12]
  GI50: 1910 nM
OVCAR-3 [12]; read-out: pTGI (converted)
  TGI: 3720 nM
[13]
  growth percent at 10 µM: -65.5%
[14]
  LD50: 515 mg/kg
CAKI-1 [15]
  GI50: 240 nM
CAKI-1 [15]; read-out: pTGI (converted)
  TGI: 1780 nM
U-251
  GI50: 2000 nM
U-251; read-out: pTGI (converted)
  TGI: 4470 nM
SNB-75 [16]
  GI50: 1580 nM
SNB-75 [16]; read-out: pTGI (converted)
  TGI: 3550 nM
